# Experiments:
# HBL-1 cells [1] = experiment: Targeted metabolomics; type: cell-based, human; settings: folate-replete media, 0.1 or 0.5 μM, 24 h
# Method in brief: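 HBL-1 cells were expanded in RPMI 1640 with 1 mM HEPES, 100 U/mL penicillin, 100 µg/mL streptomycin and 10% FBS at 37 °C, 5% CO2. Metabolites were eluted by LC-MS/MS gradient. Buffer A was acetonitrile and Buffer B was 5% acetonitrile with 20 mM ammonium acetate, pH 9.0. The gradient started at 85% A and fell to 50% A by 17 min.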
# HBL-1 cells [2] = settings: human, 72 h
# [3] = tested on: MTX resistant (MTX^R) HBL-1 cells; experiment: Cell viability of MTX resistant; type: cell-based, human
# cellular DHFR = target: T1, cellular DHFR (Homo sapiens, UniProt P00374); experiment: Label-free quantitative proteomics of HBL-1 cells; type: cell-based; settings: 1 μM, 24 h
# T1 sequence (P00374 1-187): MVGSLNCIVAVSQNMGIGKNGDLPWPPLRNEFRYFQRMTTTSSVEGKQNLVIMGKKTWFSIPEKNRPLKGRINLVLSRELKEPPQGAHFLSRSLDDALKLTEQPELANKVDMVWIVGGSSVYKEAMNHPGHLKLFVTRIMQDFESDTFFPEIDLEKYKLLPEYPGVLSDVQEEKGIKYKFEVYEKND
# DHFR = target: T2, DHFR (Homo sapiens, UniProt P00374); experiment: Western blot analysis of cellular DHFR; type: cell-based
# T2 sequence (P00374 1-187): T1 sequence (P00374 1-187)
# in vitro = settings: human
# DHFR-HiBiT = target: T3, DHFR-HiBiT (Homo sapiens, UniProt P00374); experiment: DHFR HiBiT assay; type: cell-based; settings: for Degradation potency (pDC50): DHFR-HiBiT, 24 h, 30°C, mean ±SD, three independent experiments, ND = not determined (inactive); for Emax: HBL1, read-out: Assay max response (%)
# T3 sequence (P00374 1-187): T1 sequence (P00374 1-187)
# HBL-1 cells [4] = experiment: Folate cytotoxicity dependence; type: cell-based, human
# [5] = target: T4, recombinant human DHFR•NADPH complex (Homo sapiens, UniProt P00374); experiment: Fluorescence polarization; type: binding
# T4 sequence (P00374 1-187): T1 sequence (P00374 1-187)
# MOLT-4 cells = experiment: CellTiter-Glo cytotoxicity in MOLT-4 cells; type: cell-based, human
# HBL-1 cells [6] = experiment: cells; settings: Homo sapiens, HBL1, read-out: EC50 in MTX-sensitive HBL-1 cells
# [7] = tested on: MTX sensitive (MTX^S) HBL-1 cells; experiment: Cell viability of MTX sensitive; type: cell-based; settings: Homo sapiens, HBL1, read-out: EC50, cell viability
# HEK-293 cells = experiment: Live-cell imaging of cell growth; type: cell-based, human; settings: live-cell imaging over 120 h
EC50 at 72 h (in vitro),Degradation potency (pDC50) (DHFR-HiBiT; HBL-1 cells),Emax (DHFR-HiBiT),IC50 [5],SMILES,"Cytotoxicity efficacy (viability, %CTG) (HBL-1 cells [2])",also measured
–,–,21.2 ± 2.5%,7240 nM,"CN(Cc1cnc2nc(N)nc(N)c2n1)c1ccc(C(=O)NC(CCC(=O)O)C(=O)NCCCCCCCCNc2cccc3c2C(=O)N(C2CCC(=O)NC2=O)C3=O)cc1 (centres unmarked) [VSTX-αE3L, 8, 4-(4-(((2,4-diaminopteridin-6-yl)methyl)(methyl)amino)benzamido)-5-((8-((2-(2,6-dioxopiperidin-3-yl)-1,3-dioxoisoindolin-4-yl)amino)octyl)amino)-5-oxopentanoic acid]",−2.0 ±16.2%,"cytotoxicity in folic acid-free, replete and rescue conditions (HBL-1 cells [4]): showed no cytotoxicity; change of cellular DHFR-HiBiT level (DHFR-HiBiT; HBL-1 cells): did not lead to appreciable changes in DHFR-HiBiT concentration"
21400 nM,6.43 ±0.18,-70.1 ± 0.4%,85.1 nM,"CN(Cc1cnc2nc(N)nc(N)c2n1)c1ccc(C(=O)N[C@@H](CCC(=O)NCCCCCCCCNc2cccc3c2C(=O)N(C2CCC(=O)NC2=O)C3=O)C(=O)O)cc1 (stereo partly drawn) [Versortrexate (VSTX), 6, N2-(4-(((2,4-diaminopteridin-6-yl)methyl)(methyl)amino)benzoyl)-N5-(8-((2-(2,6-dioxopiperidin −3-yl)-1,3-dioxoisoindolin-4-yl)amino)octyl)-L-glutamine]",−45.7 ±26.9%,–

# Second part, the compound before the results:
SMILES,EC50 at 72 h (in vitro),Degradation potency (pDC50) (DHFR-HiBiT; HBL-1 cells),Emax (DHFR-HiBiT),IC50 [5],"Cytotoxicity efficacy (viability, %CTG) (HBL-1 cells [2])",also measured
"COC(=O)[C@H](CCC(=O)NCCCCCCCCNc1cccc2c1C(=O)N(C1CCC(=O)NC1=O)C2=O)NC(=O)c1ccc(N(C)Cc2cnc3nc(N)nc(N)c3n2)cc1 (stereo partly drawn) [VSTX-ME, 9, Methyl N2-(4-(((2,4-diaminopteridin-6-yl)methyl)(methyl)amino)benzoyl)-N5-(8-((2-(2,6-dioxopiperidin-3-yl)-1,3-dioxoisoindolin-4-yl)amino)octyl)-L-glutaminate]",5750 nM,7.56 ±0.29,-71.9 ± 2.1%,–,−26.8 ±22.7%,"cellular dUMP levels (HBL-1 cells [1]): only a modest increase; purine nucleotides ATP and GTP relative to untreated control (HBL-1 cells [1]): decreased; effect on cell viability between parental (MTX^S) and MTX^R HBL-1 cell lines [3]: unchanged; change of cellular DHFR by proteomics (cellular DHFR): significant degradation of cellular DHFR; DHFR level by western blot (DHFR; 24 h, HBL-1, HEK-293, Jurkat, MOLT-4, DND-41, TALL-5 cells): consistently able to degrade DHFR across this cell panel at sub-micromolar concentrations; DHFR degradation by western blot in MTX^R cells (DHFR; MTX^R HBL-1 cells): remained capable of degrading DHFR in the MTX^R cells; time of maximum DHFR-HiBiT depletion (DHFR-HiBiT; HBL-1 cells, time course 5 to 72 h): 24 h"
"CN(Cc1cnc2nc(N)nc(N)c2n1)c1ccc(C(=O)N[C@@H](CCC(=O)NCCOCCOCCOCCNC(=O)COc2cccc3c2C(=O)N(C2CCC(=O)NC2=O)C3=O)C(=O)O)cc1 (stereo partly drawn) [Compound 3, (19S)-19-(4-(((2,4-diaminopteridin-6-yl)methyl)(methyl)amino)benzamido)-1-((2-(2,6-dioxopiperidin-3-yl)-1,3-dioxoisoindolin-4-yl)oxy)-2,16-dioxo-6,9,12-trioxa-3,15-diazaicosan-20-oic acid]",2820 nM,6.27 ±0.21,-40.6 ± 1.8%,43.7 nM,−72.1 ±7.9%,"cytotoxicity compared to PROTAC 4 (HBL-1 cells [2]): an order of magnitude improvement in cytotoxicity when compared to PROTAC 4; CTG cytotoxicity compared to PROTAC 4 (MOLT-4 cells): more cytotoxic than PROTAC 4 by an order of magnitude; DHFR concentration in the HiBiT assay, % of DMSO control (DHFR-HiBiT; 24 h treatment, HBL-1 cells): ~ 40%"
"CN(Cc1cnc2nc(N)nc(N)c2n1)c1ccc(C(=O)N[C@@H](CCC(=O)O)C(=O)O)cc1 [MTX, 1, Methotrexate, reference compound]",61.7 nM,–,–,–,−68.7 ±5.7%,"cellular dUMP levels (HBL-1 cells [1]): significant increase in dUMP levels; EC50 ([3]; Homo sapiens, HBL1, 240 h, read-out: EC50, cell viability): 4640 nM; EC50 (HBL-1 cells [6]): < 100 nM; increase of cytotoxicity in folate-depleted vs. folate-containing media (HBL-1 cells [4]): < 2 fold; EC50 [7]: 45.2 nM; effect on cellular confluence (HEK-293 cells): reduced cellular confluence beginning after 48 h of treatment"
"CN1C(=O)CCC(N2C(=O)c3cccc(NCCCCCCCCNC(=O)CC[C@H](NC(=O)c4ccc(N(C)Cc5cnc6nc(N)nc(N)c6n5)cc4)C(=O)O)c3C2=O)C1=O (stereo partly drawn) [VSTX-IE3L, 7, N2-(4-(((2,4-diaminopteridin-6-yl)methyl)(methyl)amino)benzoyl)-N5-(8-((2-(1-methyl-2,6-dioxopiperidin-3-yl)-1,3-dioxoisoindolin-4-yl)amino)octyl)-L-glutamine]",–,–,39.3 ± 6.6%,25.1 nM,6.2 ±4.4%,"cytotoxicity in folic acid-free, replete and rescue conditions (HBL-1 cells [4]): did not exhibit appreciable toxicity in any of the conditions; change of cellular DHFR-HiBiT level (DHFR-HiBiT; HBL-1 cells): increase in cellular DHFR-HiBiT"
"CN(Cc1cnc2nc(N)nc(N)c2n1)c1ccc(C(=O)N[C@@H](CC(F)C(=O)O)C(=O)O)cc1 (stereo partly drawn) [FMTX, 2, (2S)-2-(4-(((2,4-diaminopteridin-6-yl)methyl)(methyl)amino)benzamido)-4-fluoropentanedioic acid, reference compound]",1050 nM,–,53.9 ± 5.2%,93.3 nM,−65.7 ±5.7%,effect on cellular confluence (HEK-293 cells): reduced cellular confluence beginning after 48 h of treatment

# Reference: article PMC10922102 (Cell chemical biology, 2023)
